An excerpt weighted towards active compounds, which were near 1.5% of everything screened.
NR1D1 modulator: modulates human Rev-erb alpha binding to DNA; P20393; Rev-erbα–FITC-DNA binding, fluorescence polarization, 90 min; activity, % at 10 µM; 370,000 tested, 0.79% active;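 active means activity above about 14%, limit read from the data; passing the limit was not always enough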
NR2E3 ag-1: human photoreceptor-specific nuclear receptor agonism; CHO-S Gal4-NCOR/VP16-NR2E3 two-hybrid, luciferase; AID 602229; 360,000 tested, 0.35% active; inhibition of corepressor binding, % at 3.98 µM;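 active means inhibition above the mean of all tested compounds plus 3 SD, cut at about 70% in these data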;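 further: higher means lower luciferase signal from less NR2E3 corepressor binding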
Target sequence (Q9Y5X4 whole entry, looked up, the tested form may be a part): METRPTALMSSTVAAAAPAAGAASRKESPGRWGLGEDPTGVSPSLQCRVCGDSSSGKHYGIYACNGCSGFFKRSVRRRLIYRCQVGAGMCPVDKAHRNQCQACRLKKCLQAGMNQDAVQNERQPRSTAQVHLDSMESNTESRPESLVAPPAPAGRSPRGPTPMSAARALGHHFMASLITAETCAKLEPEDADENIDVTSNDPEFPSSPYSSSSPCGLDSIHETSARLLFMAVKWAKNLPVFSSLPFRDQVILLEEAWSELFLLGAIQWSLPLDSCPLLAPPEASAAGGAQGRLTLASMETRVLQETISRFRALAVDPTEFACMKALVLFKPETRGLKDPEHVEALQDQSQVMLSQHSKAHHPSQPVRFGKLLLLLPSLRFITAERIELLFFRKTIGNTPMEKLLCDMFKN
PG9 binder: binds the HIV-1 gp120 antibody PG9. TR-FRET gp120-PG9 antibody binding. inhibition, % at 6.7 µM. 360,000 tested, 0.43% active. AID 624416; in the data active means inhibition above about 8.5%
NR2E3 ag-2: NR2E3 (human) agonism. Q9Y5X4. GST-NR2E3/biotin-RetCOR TR-FRET, 1536-well. inhibition of corepressor binding, % at 4.78 µM. 320,000 tested, 0.12% active. AID 2300;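 active means percent inhibition above the cutoff of mean plus 3 SD of all tested compounds, set per screening campaign, cut at about 20% in these data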
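Assay system: NR2E3–RetCOR corepressor complex. Quantity: 1.35 nM GST-NR2E3. Buffer or medium: pH 7.5 Tris-based buffer. Reagent: biotinylated RetCOR corepressor at 7 nM final. Schedule: 5 h at 4 °C. Detection: TR-FRET, emission read at 617 and 671 nm. Replicates: one well per compound, singlicate testing.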
NR1D1 mod conf: Rev-erb alpha (human) modulation, hit confirmation; shares compounds with NR1D1 modulator; Rev-erb alpha FITC-DNA binding, fluorescence polarization, 90 min; activation, % at 25 µM; 3,000 tested, 61% active; AID 1259319;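 active means activation at or above a set limit, or at least 3 SD above the negative control mean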
RORg DNA counter: counter-screen for Rev-erb alpha modulators: RORgamma DNA binding | shares compounds with NR1D1 modulator | purified RORgamma protein-FITC-DNA binding, fluorescence polarization | IC50, µM | 910 tested, 8% active;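 active means Compounds whose fitted half-maximal concentration for disrupting protein-DNA binding is below 10 micromolar; the record names Rev-erb in its text, so the target is in doubt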
Hits are given with their value.

How did Cc1ccc(C)c(C(=O)COc2ccc(C)nc2[N+](=O)[O-])c1 do in these assays?
NR2E3 ag-1: inactive; PG9 binder: inactive; NR2E3 ag-2: inactive

What do the screens show for `CSc1nc(N)c(C(=O)NC2CCCCC2)s1`?
NR1D1 modulator: 23; NR2E3 ag-1: inactive; PG9 binder: inactive; NR2E3 ag-2: inactive; NR1D1 mod conf: inactive

What do the screens show for `Cc1nc(SCc2nc3ccccc3[nH]2)c2oc3ccccc3c2n1`?
NR1D1 modulator: inactive; NR2E3 ag-1: inactive; PG9 binder: inactive; NR2E3 ag-2: inactive

What do the screens show for `COC(=O)[C@]12C[C@H](CC(=O)N3CCN(C(=O)C4CC4)CC3)C(=O)N(Cc3ccco3)C1=C[C@H](COCc1ccccc1)O[C@@H]2C`?
NR1D1 modulator: inactive

Results for O=C1CSc2ccc(C(=O)N3CCCC(C(=O)N4CCN(c5ccc(F)cc5)CC4)C3)cc2N1 (stereo not given) ?
NR1D1 modulator: inactive

What do the screens show for `O=C(CSc1nc(-c2ccco2)cc(C(F)(F)F)n1)NN1CCOCC1`?
NR1D1 modulator: inactive; NR2E3 ag-1: inactive; PG9 binder: inactive; NR2E3 ag-2: inactive

What do the screens show for `CC(=O)Nc1c(Br)cc2c(c1Br)Cc1cc([N+](=O)[O-])ccc1-2`?
NR1D1 modulator: inactive; NR2E3 ag-1: inactive; PG9 binder: inactive

How did CCn1nc(NC(=O)CC(C)C)c2cc3cccc(C)c3nc21 do in these assays?
NR1D1 modulator: 24; NR2E3 ag-1: inactive; PG9 binder: inactive; NR2E3 ag-2: inactive; NR1D1 mod conf: inactive

How did COc1ccc(-c2cc(-c3cccs3)c(C#N)c(SCC(=O)NCc3ccccc3OC)n2)cc1 do in these assays?
NR1D1 modulator: 46.1; NR2E3 ag-1: inactive; PG9 binder: inactive; NR2E3 ag-2: inactive; NR1D1 mod conf: 25.5

How did CCOC(=O)Cn1cc(CN2C(C(=O)OC)CN(CCO)CCS2(=O)=O)nn1 (stereo not given) do in these assays?
NR1D1 modulator: inactive

How did COc1ccc(OCC(=O)Nc2ccc3oc(-c4ccncc4)nc3c2)cc1 do in these assays?
NR1D1 modulator: inactive; NR2E3 ag-1: inactive; PG9 binder: inactive; NR2E3 ag-2: inactive

Results for Cc1ccc(/C=N/c2sc(Cc3ccccc3)c(C)c2C(N)=O)o1 ?
NR1D1 modulator: 29.5; NR2E3 ag-1: inactive; PG9 binder: inactive; NR2E3 ag-2: inactive; NR1D1 mod conf: inactive

Results for CCCCN1C(=O)/C(=C2/Sc3ccccc3N2C)S/C1=N\c1ncn[nH]1 ?
NR1D1 modulator: 72; NR2E3 ag-1: inactive; PG9 binder: inactive; NR2E3 ag-2: inactive; NR1D1 mod conf: inactive

What do the screens show for `COC(=O)C1CN(Cc2ccccc2)CCS(=O)(=O)N1Cc1ccc(C)cc1` (stereo not given)?
NR1D1 modulator: inactive

Results for O=C(Cc1csc(NC(=O)Nc2cccc(Cl)c2)n1)NC1CCCC1 ?
NR1D1 modulator: inactive; NR2E3 ag-1: inactive; PG9 binder: inactive; NR2E3 ag-2: inactive

How did C=CCOc1ccc(C2=NOC(C(=O)Nc3ccc4c(c3)OCCO4)C2)cc1OC (stereo not given) do in these assays?
NR1D1 modulator: inactive; NR2E3 ag-1: inactive; PG9 binder: inactive; NR2E3 ag-2: inactive

How did O=S(=O)(O)OC[C@H]1O[C@@](COS(=O)(=O)O)(O[C@H]2O[C@H](COS(=O)(=O)O)[C@@H](OS(=O)(=O)O)[C@H](OS(=O)(=O)O)[C@H]2OS(=O)(=O)O)[C@@H](OS(=O)(=O)O)[C@@H]1OS(=O)(=O)O do in these assays?
NR1D1 modulator: inactive

Results for C[C@H](NC(=O)Cc1cccc2ccccc12)C(=O)N1CCCN(C)CC1 ?
NR1D1 modulator: inactive; NR2E3 ag-1: inactive; PG9 binder: inactive; NR2E3 ag-2: inactive

How did O=C(Nc1ccccc1)c1ccc(N2CCN(c3ccccn3)CC2)c(S(=O)(=O)N2CCOCC2)c1 do in these assays?
NR1D1 modulator: inactive; NR2E3 ag-1: inactive; PG9 binder: inactive; NR2E3 ag-2: inactive

How did O=C(Nc1nnc(-c2ccccc2Cl)s1)C1CCN(S(=O)(=O)c2ccc(Cl)cc2)CC1 do in these assays?
NR1D1 modulator: inactive; NR2E3 ag-1: inactive; PG9 binder: inactive; NR2E3 ag-2: inactive

Results for Cc1nc(N)cc(C[n+]2csc(CCO)c2C)n1 ?
NR1D1 modulator: inactive

Results for COc1ccccc1C(=O)Nc1ccc(Oc2ncnc3sc(-c4ccccc4)cc23)cc1 ?
NR1D1 modulator: 46.4; NR2E3 ag-1: inactive; PG9 binder: inactive; NR2E3 ag-2: inactive; NR1D1 mod conf: 21.4

What do the screens show for `CCCn1c(N)c(C(=O)CSc2nc(C)nc3sc(C)c(C)c23)c(=O)[nH]c1=O`?
NR1D1 modulator: 34.5; NR2E3 ag-1: inactive; PG9 binder: inactive; NR2E3 ag-2: inactive; NR1D1 mod conf: 61.1; RORg DNA counter: inactive

What do the screens show for `Cc1ccc(-c2nc(NC(=O)CSc3cc(C)c4ccccc4n3)ns2)cc1`?
NR1D1 modulator: 498.7; NR2E3 ag-1: inactive; PG9 binder: inactive; NR2E3 ag-2: inactive; NR1D1 mod conf: 61.4; RORg DNA counter: inactive

Results for COC(=O)C1CN(Cc2ccc(Cl)cc2)CCS(=O)(=O)N1Cc1cn(Cc2ccc(Cl)cc2)nn1 (stereo not given) ?
NR1D1 modulator: inactive

Results for Cc1cc(NC(=O)CSc2nc3ccccc3c(=O)n2-c2ccccc2)no1 ?
NR1D1 modulator: 27; NR2E3 ag-1: inactive; PG9 binder: inactive; NR2E3 ag-2: inactive; NR1D1 mod conf: inactive

What do the screens show for `CCc1cc2cc3c(cc2nc1SCC(=O)Nc1nccs1)OCO3`?
NR1D1 modulator: 225; NR2E3 ag-1: inactive; PG9 binder: 14; NR2E3 ag-2: inactive; NR1D1 mod conf: 123; RORg DNA counter: inactive

What do the screens show for `Cc1oc2c(C)c3oc(=O)c4c(c3cc2c1C)CCCC4`?
NR1D1 modulator: 30; NR2E3 ag-1: inactive; PG9 binder: inactive; NR2E3 ag-2: inactive; NR1D1 mod conf: inactive

What do the screens show for `Cc1ccccc1-c1nnn(CC(=O)NCc2ccc3c(c2)OCO3)n1`?
NR1D1 modulator: inactive; NR2E3 ag-1: inactive; PG9 binder: inactive; NR2E3 ag-2: inactive

What do the screens show for `O=C(NCCC(c1ccccc1)c1ccccc1)c1cnc2sccn2c1=O`?
NR1D1 modulator: 26.3; NR2E3 ag-1: inactive; PG9 binder: inactive; NR2E3 ag-2: inactive; NR1D1 mod conf: inactive

How did CC1CCCN(S(=O)(=O)c2ccc(C(=O)Nc3ccccc3-c3nc4ccccc4[nH]3)cc2)C1 (stereo not given) do in these assays?
NR1D1 modulator: 39.5; NR2E3 ag-1: inactive; PG9 binder: inactive; NR2E3 ag-2: inactive; NR1D1 mod conf: inactive

How did Cc1cc(C)c2nc(NC(=O)c3ccco3)sc2c1 do in these assays?
NR1D1 modulator: inactive; NR2E3 ag-1: inactive; PG9 binder: inactive; NR2E3 ag-2: inactive

Results for COCCNc1nc(NCc2ccccc2F)c2sccc2n1 ?
NR1D1 modulator: inactive; NR2E3 ag-1: inactive; PG9 binder: inactive

What do the screens show for `COc1ccc(C(=O)Nc2ccc3c(c2)C(=O)N(C)[C@H]2CC[C@H](CC(=O)NCC4CC4)O[C@@H]2CO3)cc1`?
NR1D1 modulator: 29.8; NR1D1 mod conf: 17.7

How did CCCN1C(=O)c2cccc3c(N4CCCCC4)ccc(c23)C1=O do in these assays?
NR1D1 modulator: 96; NR2E3 ag-1: inactive; PG9 binder: inactive; NR2E3 ag-2: inactive; NR1D1 mod conf: 97; RORg DNA counter: inactive

What do the screens show for `CCc1ccc2n(-c3ccc(OC)cc3)c([S-])c(C(=O)Nc3cc(C)cc(C)c3)[n+]2c1`?
NR1D1 modulator: 90; NR2E3 ag-1: inactive; PG9 binder: inactive; NR2E3 ag-2: inactive; NR1D1 mod conf: 113; RORg DNA counter: inactive

Assay outcomes as filed in PubChem.
